Experimental data from ChEMBL document CHEMBL1649528 (Antimicrob Agents Chemother, 2009).

Legend:
[1] = test system: West Nile virus; assay: Antiviral activity against West Nile virus infected in CyPA-deficient human Huh7.5 cells assessed as decrease in viral replication at 4 uM after 24 hrs by luciferase reporter gene assay; assay type: functional; details: Huh-7, 24 h
How it was run: (§1)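 Huh-7.5 shRNA lines (CyPA knockdown sh-A and control sh-Fluc; puromycin 1 μg/ml) seeded at 2 × 10⁴/well and infected 24 h later with WNV VLP at 1 FFU/cell. Cs (0, 4 or 8 μM) or 1% ethanol added at once. Luciferase read at 24 h p.i. and expressed as % of ethanol-treated sh-Fluc. Mean ± SD of three independent experiments.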

[2] = test system: West Nile virus; assay: Antiviral activity against West Nile virus infected in CyPA-deficient human Huh7.5 cells assessed as decrease in viral replication at 8 uM after 24 hrs by luciferase reporter gene assay; assay type: functional; details: Huh-7, 24 h; how it was run: as §1
[3] = test system: West Nile virus; assay: Antiviral activity against West Nile virus infected in human Huh7.5 cells assessed as decrease in viral replication at 8 uM after 24 hrs by luciferase reporter gene assay; assay type: functional; details: Huh-7, 24 h; how it was run: as §1
[4] = test system: West Nile virus; assay: Antiviral activity against West Nile virus infected in african green monkey Vero cells assessed as decrease in viral RNA synthesis after 24 hrs by luciferase reporter gene assay; assay type: functional, organism-based
How it was run: (§2)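 Stable Rluc-Neo-Rep replicon-bearing Vero cells (DENV-1 or WNV; kept in DMEM/10% FBS with 1 mg/ml G418, 37°C, 5% CO₂) treated with Cs at ≤8 μM. Read-out is replicon Renilla luciferase, and 50% effective concentration is taken from the dose response.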

[5] = test system: dengue virus type 1; assay: Antiviral activity against Dengue virus 1 infected in african green monkey Vero cells assessed as decrease in viral RNA synthesis after 24 hrs by luciferase reporter gene assay; assay type: functional, organism-based; how it was run: as §2
[6] = test system: West Nile virus; assay: Antiviral activity against West Nile virus infected in human Huh7.5 cells assessed as decrease in viral RNA synthesis at 8 uM after => 20 hrs by luciferase reporter gene assay; assay type: functional; details: Huh-7, 20 h
How it was run: (§3)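 Rluc2A-Rep replicon RNA (10 μg; WNV or DENV-1) electroporated into Huh-7.5 cells, seeded at 4 × 10⁵/well, then treated at once with 8 μM Cs or 1% ethanol. Cells washed with cold PBS and lysed at time points, and lysates frozen at −80°C. Luciferase read on 20 μl lysate. Early signal (1–10 h p.t.) reflects translation and later signal (>10 h) reflects RNA replication.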

[7] = test system: dengue virus type 1; assay: Antiviral activity against Dengue virus 1 infected in human Huh7.5 cells assessed as decrease in viral RNA synthesis at 8 uM after => 20 hrs by luciferase reporter gene assay; assay type: functional; details: Huh-7, 20 h; how it was run: as §3
[8] = test system: Yellow fever virus; assay: microbe, parasite or virus in culture; assay type: functional; details: Huh-7, 20 h

## C/C=C/C[C@@H](C)[C@@H](O)[C@H]1C(=O)N[C@@H](CC)C(=O)N(C)CC(=O)N(C)[C@@H](CC(C)C)C(=O)N[C@@H](C(C)C)C(=O)N(C)[C@@H](CC(C)C)C(=O)N[C@@H](C)C(=O)N[C@H](C)C(=O)N(C)[C@@H](CC(C)C)C(=O)N(C)[C@@H](CC(C)C)C(=O)N(C)[C@@H](C(C)C)C(=O)N1C [CYCLOSPORINE]
[1]
  inhibition at 4 µM: 10%
[2]
  inhibition at 8 µM: 2%
[3]
  inhibition at 8 µM: 4%
[4]
  IC50: 8 µM
[5]
  IC50: ≤ 0.5 µM
[6]
  inhibition at 8 µM: ≥ 70%
[7]
  inhibition at 8 µM: ≥ 70%
[8]
  inhibition at 8 µM: ≥ 70%
